ChEMBL document CHEMBL3045605, “Synthesis and anticancer evaluation of novel 3,5-diaryl-thiazolo[4,5-d]pyrimidin-2-one derivatives” (2013)

Columns and labels:
Assay type in all cases: functional
NCI-H460 = assay: Anticancer activity against Homo sapiens (human) NCI-H460 cells assessed as cell growth at 10 uM by SRB assay; conditions: read-out: Activity
Summary of the method: (§1)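 Single-dose screen in the NCI 60-human-tumour-cell-line panel (nine cancer types) at 10−5 M. Cell growth was estimated by sulforhodamine B protein staining and reported as percent growth of treated cells relative to untreated controls.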

[1] = Anticancer activity against Homo sapiens (human) NCI-322M cells assessed as cell growth at 10 uM by SRB assay; conditions: read-out: Activity; summary of the method: as §1
NCI-H522 = assay: Anticancer activity against Homo sapiens (human) NCI-H522 cells by SRB assay
Summary of the method: (§2)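 Five-dose NCI 60-cell-line panel testing at tenfold dilutions from 10−4 to 10−8 M, with growth read by sulforhodamine B protein staining. For each cell line: GI50 is the molar concentration giving half growth inhibition; TGI is total growth inhibition (cytostatic); LC50 is the molar concentration killing 50% of the initial cells (cytotoxic).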

HOP-92 = assay: Anticancer activity against Homo sapiens (human) HOP92 cells by SRB assay
Summary of the method: (§3)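 NCI 60-line panel, five tenfold dilutions from 10−4 to 10−8 M, growth read by sulforhodamine B staining against untreated controls. From the dose–response per line: GI50 (molar concentration giving half growth inhibition), TGI (molar concentration giving total growth inhibition, cytostatic) and LC50 (molar concentration killing 50% of initial cells, cytotoxic).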

MOLT-4 = assay: Anticancer activity against Homo sapiens (human) MOLT4 cells by SRB assay; summary of the method: as §2
SR = assay: Anticancer activity against Homo sapiens (human) SR cells assessed as cell growth at 10 uM by SRB assay; conditions: read-out: Activity
Summary of the method: (§4)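 NCI 60-cell human tumour panel (leukemia, melanoma, lung, colon, CNS, breast, ovarian, prostate, renal lines) given a single 10−5 M dose. Growth is expressed as percent growth of treated cells relative to untreated controls, with cell growth/viability estimated by sulforhodamine B protein staining.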

[2] = Anticancer activity against Homo sapiens (human) RPMI8266 cells assessed as cell growth at 10 uM by SRB assay; conditions: read-out: Activity; summary of the method: as §1
CCRF-CEM = assay: Anticancer activity against Homo sapiens (human) CCRF-CEM cells assessed as cell growth at 10 uM by SRB assay; conditions: read-out: Activity
Summary of the method: (§5)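 NCI 60-cell human tumour panel (nine cancer types) screened at one concentration, 10−5 M. Cell growth estimated by sulforhodamine B protein staining and reported as percent growth of treated cells relative to untreated controls.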

786-0 = assay: Anticancer activity against Homo sapiens (human) 786-0 cells by SRB assay; summary of the method: as §3
OVCAR-8 = assay: Anticancer activity against Homo sapiens (human) OVCAR8 cells by SRB assay; summary of the method: as §2
SK-MEL-5 [3] = assay: Anticancer activity against Homo sapiens (human) SK-MEL-5 cells by SRB assay; summary of the method: as §2
Malme-3M = assay: Anticancer activity against Homo sapiens (human) MALME-3M cells by SRB assay; summary of the method: as §3
U-251 [4] = assay: Anticancer activity against Homo sapiens (human) U251 cells by SRB assay
Summary of the method: (§6)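 NCI five-dose follow-up on the 60-line human tumour panel at tenfold dilutions from 10−4 to 10−8 M, with growth read by sulforhodamine B protein assay against untreated controls. For each cell line, GI50 (half growth inhibition), TGI (total growth inhibition) and LC50 (50% death of initial cells) are calculated as molar concentrations.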

SF-268 [5] = assay: Anticancer activity against Homo sapiens (human) SF268 cells by SRB assay; summary of the method: as §2
KM12 = assay: Anticancer activity against Homo sapiens (human) KM12 cells by SRB assay; summary of the method: as §3
SW-620 = assay: Anticancer activity against Homo sapiens (human) SW620 cells by SRB assay; summary of the method: as §6
HCT-15 = assay: Anticancer activity against Homo sapiens (human) HCT15 cells by SRB assay; summary of the method: as §3
HCC 2998 = assay: Anticancer activity against Homo sapiens (human) HCC2998 cells by SRB assay; summary of the method: as §3
A498 [6] = assay: Anticancer activity against Homo sapiens (human) A498 cells assessed as cell growth at 10 uM by SRB assay; conditions: read-out: Activity; summary of the method: as §5
NCI/ADR-RES = assay: Anticancer activity against Homo sapiens (human) NCI/ADR-RES cells assessed as cell growth at 10 uM by SRB assay; conditions: read-out: Activity; summary of the method: as §1
SK-OV-3 = assay: Anticancer activity against Homo sapiens (human) SKOV3 cells assessed as cell growth at 10 uM by SRB assay; conditions: read-out: Activity; summary of the method: as §1
OVCAR-4 = assay: Anticancer activity against Homo sapiens (human) OVCAR4 cells assessed as cell growth at 10 uM by SRB assay; conditions: read-out: Activity; summary of the method: as §1
SK-MEL-5 [7] = assay: Anticancer activity against Homo sapiens (human) SK-MEL-5 cells assessed as cell growth at 10 uM by SRB assay; conditions: read-out: Activity; summary of the method: as §1
MDA-MB-435 = assay: Anticancer activity against Homo sapiens (human) MDA-MB-435 cells assessed as cell growth at 10 uM by SRB assay; conditions: read-out: Activity; summary of the method: as §1
U-251 [8] = assay: Anticancer activity against Homo sapiens (human) U251 cells assessed as cell growth at 10 uM by SRB assay; conditions: read-out: Activity; summary of the method: as §4
SNB-19 = assay: Anticancer activity against Homo sapiens (human) SNB19 cells assessed as cell growth at 10 uM by SRB assay; conditions: read-out: Activity; summary of the method: as §1
SF-268 [9] = assay: Anticancer activity against Homo sapiens (human) SF268 cells assessed as cell growth at 10 uM by SRB assay; conditions: read-out: Activity; summary of the method: as §1
SF-295 = assay: Anticancer activity against Homo sapiens (human) SF295 cells assessed as cell growth at 10 uM by SRB assay; conditions: read-out: Activity; summary of the method: as §1
T47D [10] = assay: Anticancer activity against Homo sapiens (human) T47D cells by SRB assay; summary of the method: as §6
MCF7 = assay: Anticancer activity against Homo sapiens (human) MCF7 cells by SRB assay; summary of the method: as §3
RXF 393 = assay: Anticancer activity against Homo sapiens (human) RXF393 cells by SRB assay; summary of the method: as §2
A498 [11] = assay: Anticancer activity against Homo sapiens (human) A498 cells by SRB assay; summary of the method: as §3
MDA-MB-468 = assay: Anticancer activity against Homo sapiens (human) MDA-MB-468 cells assessed as cell growth at 10 uM by SRB assay; conditions: read-out: Activity; summary of the method: as §1
T47D [12] = assay: Anticancer activity against Homo sapiens (human) T47D cells assessed as cell growth at 10 uM by SRB assay; conditions: read-out: Activity; summary of the method: as §4
BT-549 = assay: Anticancer activity against Homo sapiens (human) BT549 cells assessed as cell growth at 10 uM by SRB assay; conditions: read-out: Activity; summary of the method: as §5
MDA-MB-231 = assay: Anticancer activity against Homo sapiens (human) MDA-MB-231/ATCC cells assessed as cell growth at 10 uM by SRB assay; conditions: read-out: Activity; summary of the method: as §5
DU-145 = assay: Anticancer activity against Homo sapiens (human) DU145 cells assessed as cell growth at 10 uM by SRB assay; conditions: read-out: Activity; summary of the method: as §5
PC-3 = assay: Anticancer activity against Homo sapiens (human) PC3 cells assessed as cell growth at 10 uM by SRB assay; conditions: read-out: Activity; summary of the method: as §1

Structure (SMILES): O=c1sc2c(Cl)nc(-c3ccccc3)nc2n1-c1ccccc1
- growth at 10 µM (NCI-H460): 78%
- growth at 10 µM [1]: 62%
- GI50 (NCI-H522): 1.23 µM
- TGI (NCI-H522; read-out: pTGI (converted)): 3.02 µM
- GI50 (HOP-92): 3.09 µM
- TGI (HOP-92; read-out: pTGI (converted)): 67.6 µM
- GI50 (MOLT-4): 12.9 µM
- growth at 10 µM (SR): 8%
- growth at 10 µM [2]: 75%
- growth at 10 µM (CCRF-CEM): 23%
- GI50 (786-0): 7.08 µM
- TGI (786-0; read-out: pTGI (converted)): 56.2 µM
- GI50 (OVCAR-8): 2.04 µM
- TGI (OVCAR-8; read-out: pTGI): 43.7 µM
- GI50 (SK-MEL-5 [3]): 15.5 µM
- GI50 (Malme-3M): 14.8 µM
- TGI (Malme-3M; read-out: pTGI (converted)): 79.4 µM
- GI50 (U-251 [4]): 3.72 µM
- TGI (U-251 [4]; read-out: pTGI (converted)): 18.6 µM
- GI50 (SF-268 [5]): 10.5 µM
- TGI (SF-268 [5]; read-out: pTGI (converted)): 38 µM
- GI50 (KM12): 81.3 µM
- GI50 (SW-620): 2.75 µM
- TGI (SW-620; read-out: pTGI (converted)): 9.12 µM
- GI50 (HCT-15): 4.68 µM
- GI50 (HCC 2998): 81.3 µM
- growth at 10 µM (A498 [6]): 44%
- growth at 10 µM (NCI/ADR-RES): 66%
- growth at 10 µM (SK-OV-3): 81%
- growth at 10 µM (OVCAR-4): 31%
- growth at 10 µM (SK-MEL-5 [7]): 60%
- growth at 10 µM (MDA-MB-435): 26%
- growth at 10 µM (U-251 [8]): 20%
- growth at 10 µM (SNB-19): 70%
- growth at 10 µM (SF-268 [9]): 52%
- growth at 10 µM (SF-295): 92%
- GI50 (T47D [10]): 17 µM
- GI50 (MCF7): 64.6 µM
- GI50 (RXF 393): 2.4 µM
- LC50 (RXF 393): 38 µM
- TGI (RXF 393; read-out: pTGI (converted)): 8.91 µM
- GI50 (A498 [11]): 3.47 µM
- growth at 10 µM (MDA-MB-468): 20%
- growth at 10 µM (T47D [12]): 57%
- growth at 10 µM (BT-549): 86%
- growth at 10 µM (MDA-MB-231): 37%
- growth at 10 µM (DU-145): 34%
- growth at 10 µM (PC-3): 11%
